Results from ChEMBL document CHEMBL1821594, “Synthesis and anticancer evaluation of novel 2-cyclopropylimidazo[2,1-b][1,3,4]-thiadiazole derivatives” (2011).

Key:
Type in all cases: functional
HL-60(TB) = assay: Antitumor activity against human HL-60(TB) cells after 48 hrs by SRB assay; details: HL-60, 48 h
Outline: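 NCI-60 protocol: cells in RPMI 1640 with 5% FBS and 2 mM glutamine, preincubated 24 h at 37 °C with 5% CO2. Compounds from DMSO stock, tested at 10^-5 M single dose or five 10-fold doses, for 48 h. Suspension cells fixed in settled form (16% TCA final), then SRB stained and read at 515 nm. % growth is calculated against time-zero and control plates; GI50, TGI and LC50 are derived.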

SK-MEL-5 = assay: Antitumor activity against human SK-MEL-5 cells after 48 hrs by SRB assay; details: SK-MEL-5, 48 h
Outline: (§1)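 Cells grown in RPMI 1640 with 5% FBS and 2 mM L-glutamine and seeded at 5000–40,000 cells/well according to doubling time. They were preincubated 24 h at 37 °C, 5% CO2, then exposed to DMSO-solubilized compound for 48 h. Adherent cells were fixed with cold TCA (10% final), suspension cells with 16% final. Stained with 0.4% SRB; absorbance at 515 nm. Percent growth calculated against time-zero and control plates.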

UACC-257 = assay: Antitumor activity against human UACC257 cells after 48 hrs by SRB assay; details: UACC-257, 48 h
Outline: (§2)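 NCI-60 protocol. Cells were grown in RPMI 1640 with 5% FBS and 2 mM L-glutamine, plated at 5000–40,000 cells/well, and preincubated 24 h at 37 °C, 5% CO2. Time-zero plates were TCA-fixed. Compounds were in DMSO and incubated 48 h. Fixation used cold TCA (final 16% for suspension SR; final 10% for adherent lines 2-7). Plates were stained with 0.4% SRB in 1% acetic acid, solubilized in 10 mM Tris base, and read at 515 nm. Percent growth was calculated from Tz, C and Ti.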

UACC-62 = assay: Antitumor activity against human UACC62 cells after 48 hrs by SRB assay; details: UACC-62, 48 h; outline: as §2
IGROV-1 = assay: Antitumor activity against human IGROV1 cells after 48 hrs by SRB assay; details: IGROV-1, 48 h; outline: as §1
OVCAR-3 = assay: Antitumor activity against human OVCAR3 cells after 48 hrs by SRB assay; details: OVCAR-3, 48 h; outline: as §1
NCI/ADR-RES = assay: Antitumor activity against human NCI/ADR-RES cells after 48 hrs by SRB assay; outline: as §1
ACHN = assay: Antitumor activity against human ACHN cells after 48 hrs by SRB assay; outline: as §1
CAKI-1 = assay: Antitumor activity against human Caki1 cells after 48 hrs by SRB assay; details: CAKI-1, 48 h; outline: as §1
SN12C = assay: Antitumor activity against human SN12C cells after 48 hrs by SRB assay; outline: as §1
PC-3 = assay: Antitumor activity against human PC3 cells after 48 hrs by SRB assay; details: PC-3, 48 h; outline: as §1
K562 = assay: Antitumor activity against human K562 cells after 48 hrs by SRB assay; details: K562, 48 h; outline: as §1
SR = assay: Antitumor activity against human SR cells after 48 hrs by SRB assay; outline: as §2
NCI-H23 = assay: Antitumor activity against human NCI-H23 cells after 48 hrs by SRB assay; details: NCI-H23, 48 h; outline: as §1
NCI-H460 = assay: Antitumor activity against human NCI-H460 cells after 48 hrs by SRB assay; details: NCI-H460, 48 h; outline: as §1
COLO 205 = assay: Antitumor activity against human COLO205 cells after 48 hrs by SRB assay; details: COLO 205, 48 h; outline: as §1
HCT-116 = assay: Antitumor activity against human HCT116 cells after 48 hrs by SRB assay; details: HCT-116, 48 h; outline: as §1
HCT-15 = assay: Antitumor activity against human HCT15 cells after 48 hrs by SRB assay; details: HCT-15, 48 h; outline: as §1
HT-29 = assay: Antitumor activity against human HT-29 cells after 48 hrs by SRB assay; details: HT-29, 48 h; outline: as §1
KM12 = assay: Antitumor activity against human KM12 cells after 48 hrs by SRB assay; details: KM12, 48 h; outline: as §1
SF-539 = assay: Antitumor activity against human SF539 cells after 48 hrs by SRB assay; details: SF-539, 48 h; outline: as §1
SNB-19 = assay: Antitumor activity against human SNB19 cells after 48 hrs by SRB assay; details: SNB-19, 48 h; outline: as §1
SNB-75 = assay: Antitumor activity against human SNB75 cells after 48 hrs by SRB assay; details: SNB-75, 48 h; outline: as §1
U-251 = assay: Antitumor activity against human U251 cells after 48 hrs by SRB assay; details: U-251, 48 h; outline: as §2
Malme-3M = assay: Antitumor activity against human MALME-3M cells after 48 hrs by SRB assay; outline: as §1
M14 = assay: Antitumor activity against human M14 cells after 48 hrs by SRB assay; details: M14, 48 h; outline: as §1
SK-MEL-2 = assay: Antitumor activity against human SK-MEL-2 cells after 48 hrs by SRB assay; details: SK-MEL-2, 48 h; outline: as §1
[1] = read-out: LC50 (the source's name)

## Clc1ccc(-c2nc3sc(C4CC4)nn3c2Br)cc1
HL-60(TB)
  GI50: 3.34 µM
  TGI: > 100 µM
HL-60(TB); [1]
  CC50: > 100 µM
SK-MEL-5
  GI50: 2.17 µM
  TGI: > 100 µM
SK-MEL-5; [1]
  CC50: > 100 µM
UACC-257
  GI50: 4.14 µM
  TGI: > 100 µM
UACC-257; [1]
  CC50: > 100 µM
UACC-62
  GI50: 4.36 µM
  TGI: > 100 µM
UACC-62; [1]
  CC50: > 100 µM
IGROV-1
  GI50: 17.3 µM
  TGI: > 100 µM
IGROV-1; [1]
  CC50: > 100 µM
OVCAR-3
  GI50: 4.63 µM
  TGI: > 100 µM
OVCAR-3; [1]
  CC50: > 100 µM
NCI/ADR-RES
  GI50: 4.18 µM
  TGI: > 100 µM
NCI/ADR-RES; [1]
  CC50: > 100 µM
ACHN
  GI50: 7.07 µM
  TGI: > 100 µM
ACHN; [1]
  CC50: > 100 µM
CAKI-1
  GI50: 9.69 µM
  TGI: > 100 µM
CAKI-1; [1]
  CC50: > 100 µM
SN12C
  GI50: 14.3 µM
  TGI: > 100 µM
SN12C; [1]
  CC50: > 100 µM
PC-3
  GI50: 2.22 µM
  TGI: > 100 µM
PC-3; [1]
  CC50: > 100 µM
K562
  GI50: 1.79 µM
  TGI: > 100 µM
K562; [1]
  CC50: > 100 µM
SR
  GI50: 2.9 µM
  TGI: > 100 µM
SR; [1]
  CC50: > 100 µM
NCI-H23
  GI50: 5.1 µM
  TGI: > 100 µM
NCI-H23; [1]
  CC50: > 100 µM
NCI-H460
  GI50: 5.25 µM
  TGI: > 100 µM
NCI-H460; [1]
  CC50: > 100 µM
COLO 205
  GI50: 7.23 µM
  TGI: > 100 µM
COLO 205; [1]
  CC50: > 100 µM
HCT-116
  GI50: 2.96 µM
  TGI: > 100 µM
HCT-116; [1]
  CC50: > 100 µM
HCT-15
  GI50: 2.02 µM
  TGI: > 100 µM
HCT-15; [1]
  CC50: > 100 µM
HT-29
  GI50: 6.12 µM
  TGI: > 100 µM
HT-29; [1]
  CC50: > 100 µM
KM12
  GI50: 3.77 µM
  TGI: > 100 µM
KM12; [1]
  CC50: > 100 µM
SF-539
  GI50: 6.78 µM
  TGI: > 100 µM
SF-539; [1]
  CC50: > 100 µM
SNB-19
  GI50: 15.6 µM
  TGI: > 100 µM
SNB-19; [1]
  CC50: > 100 µM
SNB-75
  GI50: 12.2 µM
  TGI: 51.9 µM
SNB-75; [1]
  CC50: > 100 µM
U-251
  GI50: 4.29 µM
  TGI: > 100 µM
U-251; [1]
  CC50: > 100 µM
Malme-3M
  GI50: 8.79 µM
  TGI: > 100 µM
Malme-3M; [1]
  CC50: > 100 µM
M14
  GI50: 7.7 µM
  TGI: > 100 µM
M14; [1]
  CC50: > 100 µM
SK-MEL-2
  GI50: 11 µM
  TGI: 59.3 µM
SK-MEL-2; [1]
  CC50: > 100 µM
